ChEMBL document CHEMBL3045489, “Synthesis, fungicidal activity, and QSAR of a series of 2-dichlorophenyl-3-triazolylpropyl ethers” (J Agric Food Chem, 2000)
≈ marks a conversion by molar mass, not a printed value. Calls of active or inactive are those of the source. The rule behind the calls is not given here.

Experiments:
[1] = test system: Cercospora beticola; assay: Antifungal activity against Cercospora beticola assessed as inhibition of radial growth on potato dextrose; type: functional, organism-based
Procedure, shortened: (§1)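 Radial growth inhibition on potato dextrose or Czapek agar across 100-0.1 mg L-1. ED50 calculated for each compound.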

[2] = test system: Botrytis cinerea; assay: Antifungal activity against Botryotinia fuckelianaassessed as inhibition of radial growth on potato dextrose; type: functional, organism-based; procedure, shortened: as §1
[3] = test system: Podosphaera fuliginea; assay: Fungicidal activity against Podosphaera fuliginea inoculated in […] placed in growth room after 24 hr incubation assessed as direct protection after 6 to 10 days; type: functional
[4] = test system: Fusarium graminearum; assay: Antifungal activity against Fusarium graminearum assessed as inhibition of radial growth on potato dextrose; type: functional, organism-based; procedure, shortened: as §1
[5] = test system: Podosphaera fuliginea; assay: Fungicidal activity against Podosphaera fuliginea inoculated in […] placed in growth room after 24 hr incubation assessed as disease cure after 24 hr of inoculation; type: functional
[6] = test system: Bipolaris maydis; assay: Antifungal activity against Cochliobolus heterostrophus assessed as inhibition of radial growth on potato dextrose; type: functional, organism-based; procedure, shortened: as §1
[7] = test system: Ustilago maydis; assay: Antifungal activity against Ustilago maydis assessed as inhibition of radial growth on potato dextrose; type: functional, organism-based; conditions: Mycosarcoma maydis
[8] = test system: Pyrenophora teres; assay: Antifungal activity against Pyrenophora teres assessed as inhibition of radial growth on potato dextrose; type: functional, organism-based
[9] = test system: Uromyces appendiculatus; assay: Fungicidal activity against Uromyces appendiculatus inoculated in Phaseolus vulgaris placed in growth room after 24 hr incubation assessed as direct protection after 6 to 10 days; type: functional
Procedure, shortened: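 Bean plants grown at 22 ± 1 °C, 80 ± 10% RH. Compound in acetone/water (1:4 v/v) with Tween 20 (0.4 mg mL-1) was sprayed on leaves until moist at 100 to 0.001 mg L-1. One day later leaves were inoculated with U. appendiculatus uredospores (1 × 10^5 spores mL-1), held 24 h at 22 ± 2 °C and 100% RH, then moved to the growth room. Scored at 6, 8 and 10 days as MIC.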

[10] = test system: Oculimacula yallundae; assay: Antifungal activity against Oculimacula yallundae assessed as inhibition of radial growth on potato dextrose; type: functional, organism-based; procedure, shortened: as §1
[11] = molecular target: T1, Lanosterol 14-alpha demethylase (Mycosarcoma maydis) (UniProt P49602); assay: Inhibition of 14alpha-demethylase Ustilago maydis ATCC 14826 assessed as reduction in ergosta-5,7-dien-3-ol
T1 sequence (whole entry): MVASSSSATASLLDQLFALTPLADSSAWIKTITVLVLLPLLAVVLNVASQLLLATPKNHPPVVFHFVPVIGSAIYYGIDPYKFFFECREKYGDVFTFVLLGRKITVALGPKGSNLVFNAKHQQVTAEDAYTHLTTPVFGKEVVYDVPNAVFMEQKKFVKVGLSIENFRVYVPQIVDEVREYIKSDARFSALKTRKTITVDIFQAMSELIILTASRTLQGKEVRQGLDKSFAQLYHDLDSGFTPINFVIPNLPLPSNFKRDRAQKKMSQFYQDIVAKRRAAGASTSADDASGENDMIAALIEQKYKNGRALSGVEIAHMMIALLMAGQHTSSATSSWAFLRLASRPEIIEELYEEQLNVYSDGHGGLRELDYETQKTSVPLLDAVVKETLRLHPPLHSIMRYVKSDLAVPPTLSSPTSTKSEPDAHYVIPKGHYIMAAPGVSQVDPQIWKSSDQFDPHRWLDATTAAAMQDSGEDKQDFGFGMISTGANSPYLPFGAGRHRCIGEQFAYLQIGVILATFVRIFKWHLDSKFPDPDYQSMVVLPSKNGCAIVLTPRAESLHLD
Procedure, shortened: (§2)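 Actively growing broth cultures of U. maydis ATCC 14826 were incubated 18 h with increasing compound concentrations. Sterols were then extracted and analysed, and 14α-demethyl and 14α-methyl sterols quantified.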

[12] = molecular target: T1, Lanosterol 14-alpha demethylase (Mycosarcoma maydis); assay: Inhibition of 14alpha-demethylase Ustilago maydis ATCC 14826 assessed as reduction in ergosterol; procedure, shortened: as §2
[13] = molecular target: T2, Lanosterol 14-alpha demethylase (Mycosarcoma maydis, UniProt P49602); assay: Inhibition of 14alpha-demethylase Ustilago maydis ATCC 14826 assessed as reduction in 14alpha-methylfecosterol; conditions: read-out: I50 (converted); procedure, shortened: as §2
T2 sequence (P49602 whole entry): T1 sequence (whole entry)

[14] = test system: Uromyces appendiculatus; assay: Fungicidal activity against Uromyces appendiculatus inoculated in Phaseolus vulgaris placed in growth room after 24 hr incubation assessed as disease cure after 24 hr of inoculation; type: functional
Procedure, shortened: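 Bean rust curative test with the same plants, spray formulation (acetone/water 1:4 with Tween 20), 100 to 0.001 mg L-1 range and U. appendiculatus inoculum (1 × 10^5 spores mL-1). Compound applied 24 h after inoculation. Read-out expressed as MIC.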

## C=C(Cn1cncn1)c1ccc(Cl)cc1Cl
[1]
  EC50: 0.6 µg/mL (≈ 2.36 µM)
[2]
  EC50: 4.5 µg/mL (≈ 17.7 µM)
[3]
  MIC: 8 µg/mL (≈ 31.5 µM)
[4]
  EC50: 2.9 µg/mL (≈ 11.4 µM)
[5]
  MIC: 1 µg/mL (≈ 3.94 µM)
[6]
  EC50: 0.4 µg/mL (≈ 1.57 µM)
[7]
  EC50: 0.8 µg/mL (≈ 3.15 µM)
[8]
  EC50: 0.9 µg/mL (≈ 3.54 µM)
[9]
  MIC: 150 µg/mL (≈ 590 µM)
[10]
  EC50: 0.45 µg/mL (≈ 1.77 µM)

## Clc1ccc([C@@H](COCc2ccccc2)Cn2cncn2)c(Cl)c1
[1]
  EC50: 0.18 µg/mL (≈ 0.497 µM)
[2]
  EC50: 1.3 µg/mL (≈ 3.59 µM)
[3]
  MIC: 100 µg/mL (≈ 276 µM)
[4]
  EC50: 13 µg/mL (≈ 35.9 µM)
[6]
  EC50: 0.25 µg/mL (≈ 0.69 µM)
[7]
  EC50: 0.09 µg/mL (≈ 0.248 µM)
[8]
  EC50: 0.35 µg/mL (≈ 0.966 µM)
[9]
  MIC: 50 µg/mL (≈ 138 µM)
[10]
  EC50: 0.6 µg/mL (≈ 1.66 µM)

## Clc1ccc([C@H](COCc2ccccc2)Cn2cncn2)c(Cl)c1
[1]
  EC50: 0.16 µg/mL (≈ 0.442 µM)
[2]
  EC50: 3 µg/mL (≈ 8.28 µM)
[3]
  MIC: 80 µg/mL (≈ 221 µM)
[4]
  EC50: 18 µg/mL (≈ 49.7 µM)
[6]
  EC50: 0.25 µg/mL (≈ 0.69 µM)
[7]
  EC50: < 0.1 µg/mL
[8]
  EC50: 0.5 µg/mL (≈ 1.38 µM)
[9]
  MIC: 50 µg/mL (≈ 138 µM)
[10]
  EC50: 0.41 µg/mL (≈ 1.13 µM)

## C=CCOC[C@@H](Cn1cncn1)c1ccc(Cl)cc1Cl
[1]
  EC50: < 0.1 µg/mL
[2]
  EC50: 1.5 µg/mL (≈ 4.8 µM)
[3]
  MIC: 90 µg/mL (≈ 288 µM)
[4]
  EC50: 10 µg/mL (≈ 32 µM)
[11]
  inhibition: Active
[6]
  EC50: 0.18 µg/mL (≈ 0.577 µM)
[7]
  EC50: 0.09 µg/mL (≈ 0.288 µM)
[12]
  inhibition: Active
[8]
  EC50: 1.5 µg/mL (≈ 4.8 µM)
[9]
  MIC: 25 µg/mL (≈ 80.1 µM)
[13]
  IC50: 0.897 µM
[10]
  EC50: 0.28 µg/mL (≈ 0.897 µM)

## C=CCOC[C@H](Cn1cncn1)c1ccc(Cl)cc1Cl
[1]
  EC50: 0.25 µg/mL (≈ 0.801 µM)
[2]
  EC50: 3 µg/mL (≈ 9.61 µM)
[3]
  MIC: 100 µg/mL (≈ 320 µM)
[4]
  EC50: 8.5 µg/mL (≈ 27.2 µM)
[11]
  inhibition: Active
[6]
  EC50: 0.2 µg/mL (≈ 0.641 µM)
[7]
  EC50: 0.22 µg/mL (≈ 0.705 µM)
[12]
  inhibition: Active
[8]
  EC50: 0.8 µg/mL (≈ 2.56 µM)
[9]
  MIC: 100 µg/mL (≈ 320 µM)
[13]
  IC50: 1.99 µM
[10]
  EC50: 0.4 µg/mL (≈ 1.28 µM)

## C#CCOCC(Cn1cncn1)c1ccc(Cl)cc1Cl (stereo unspecified)
[1]
  EC50: 0.3 µg/mL (≈ 0.967 µM)
[2]
  EC50: 3.6 µg/mL (≈ 11.6 µM)
[4]
  EC50: 25 µg/mL (≈ 80.6 µM)
[7]
  EC50: 0.5 µg/mL (≈ 1.61 µM)
[8]
  EC50: 1.4 µg/mL (≈ 4.51 µM)
[9]
  MIC: > 100 µg/mL
[10]
  EC50: 0.5 µg/mL (≈ 1.61 µM)

## OCCCOCC(Cn1cncn1)c1ccc(Cl)cc1Cl (racemic)
[1]
  EC50: 1.7 µg/mL (≈ 5.15 µM)
[2]
  EC50: 70 µg/mL (≈ 212 µM)
[3]
  MIC: > 100 µg/mL
[4]
  EC50: 75 µg/mL (≈ 227 µM)
[6]
  EC50: 1.3 µg/mL (≈ 3.94 µM)
[7]
  EC50: 1 µg/mL (≈ 3.03 µM)
[8]
  EC50: 8 µg/mL (≈ 24.2 µM)
[9]
  MIC: > 200 µg/mL
[10]
  EC50: 2.5 µg/mL (≈ 7.57 µM)

## Clc1ccc(C(COCc2ccccc2)Cn2cncn2)c(Cl)c1 (racemic)
[1]
  EC50: 0.2 µg/mL (≈ 0.552 µM)
[2]
  EC50: 1.6 µg/mL (≈ 4.42 µM)
[3]
  MIC: 50 µg/mL (≈ 138 µM)
[4]
  EC50: 5 µg/mL (≈ 13.8 µM)
[14]
  MIC: 35 µg/mL (≈ 96.6 µM)
[6]
  EC50: 0.18 µg/mL (≈ 0.497 µM)
[7]
  EC50: 0.14 µg/mL (≈ 0.386 µM)
[8]
  EC50: 0.7 µg/mL (≈ 1.93 µM)
[9]
  MIC: 30 µg/mL (≈ 82.8 µM)
[10]
  EC50: 0.35 µg/mL (≈ 0.966 µM)

## O=[N+]([O-])c1ccc(COCC(Cn2cncn2)c2ccc(Cl)cc2Cl)cc1 (racemic)
[1]
  EC50: 0.09 µg/mL (≈ 0.221 µM)
[2]
  EC50: 2.8 µg/mL (≈ 6.88 µM)
[3]
  MIC: 10 µg/mL (≈ 24.6 µM)
[4]
  EC50: > 200 µg/mL
[6]
  EC50: 0.15 µg/mL (≈ 0.368 µM)
[7]
  EC50: 0.08 µg/mL (≈ 0.196 µM)
[8]
  EC50: 0.75 µg/mL (≈ 1.84 µM)
[9]
  MIC: 43 µg/mL (≈ 106 µM)
[10]
  EC50: 0.18 µg/mL (≈ 0.442 µM)

## COc1ccc(COCC(Cn2cncn2)c2ccc(Cl)cc2Cl)cc1 (racemic)
[1]
  EC50: 0.1 µg/mL (≈ 0.255 µM)
[2]
  EC50: 1 µg/mL (≈ 2.55 µM)
[3]
  MIC: 35 µg/mL (≈ 89.2 µM)
[4]
  EC50: 10 µg/mL (≈ 25.5 µM)
[14]
  MIC: 12 µg/mL (≈ 30.6 µM)
[6]
  EC50: 0.15 µg/mL (≈ 0.382 µM)
[7]
  EC50: 0.07 µg/mL (≈ 0.178 µM)
[8]
  EC50: 0.45 µg/mL (≈ 1.15 µM)
[9]
  MIC: 30 µg/mL (≈ 76.5 µM)
[10]
  EC50: 0.35 µg/mL (≈ 0.892 µM)

## CC(C)(C)c1ccc(COCC(Cn2cncn2)c2ccc(Cl)cc2Cl)cc1 (racemic)
[1]
  EC50: 0.28 µg/mL (≈ 0.669 µM)
[2]
  EC50: 3.8 µg/mL (≈ 9.08 µM)
[3]
  MIC: 10 µg/mL (≈ 23.9 µM)
[4]
  EC50: 6.5 µg/mL (≈ 15.5 µM)
[5]
  MIC: 10 µg/mL (≈ 23.9 µM)
[6]
  EC50: 0.4 µg/mL (≈ 0.956 µM)
[7]
  EC50: 0.1 µg/mL (≈ 0.239 µM)
[8]
  EC50: 0.8 µg/mL (≈ 1.91 µM)
[9]
  MIC: 25 µg/mL (≈ 59.8 µM)
[10]
  EC50: 1.2 µg/mL (≈ 2.87 µM)

## Clc1ccc(COCC(Cn2cncn2)c2ccc(Cl)cc2Cl)c(Cl)c1 (racemic)
[1]
  EC50: 0.18 µg/mL (≈ 0.417 µM)
[2]
  EC50: 1 µg/mL (≈ 2.32 µM)
[3]
  MIC: 10 µg/mL (≈ 23.2 µM)
[4]
  EC50: 12 µg/mL (≈ 27.8 µM)
[6]
  EC50: 0.28 µg/mL (≈ 0.649 µM)
[7]
  EC50: 0.09 µg/mL (≈ 0.209 µM)
[8]
  EC50: 0.35 µg/mL (≈ 0.812 µM)
[9]
  MIC: 30 µg/mL (≈ 69.6 µM)
[10]
  EC50: 0.65 µg/mL (≈ 1.51 µM)
